From the RNAGym collection of RNA variant scans (doi:10.1126/science.aae0568)
This sample holds only a part of the variants without activity.

B1: tRNA (parent)
chain: GUUCCGUUGGCGUAAUGGUAACGCGUCUCCCUCCUAAGGAGAAGACUGCGGGUUCGAGUCCCGUACGGAACG

Variants of: B1
Assay: yeast fitness relative to wild type (ratio to wild type); higher = fitter; tRNA-Arg(CCU), competitive growth, 37 C, YPD
In short: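 Variants of the tRNA-Arg(CCU) gene were chemically synthesised with a 3% per-site mutation rate across 69 sites and placed at the native genomic locus in Saccharomyces cerevisiae. Six parallel replicates of the pooled strains were competed in YPD at 37°C for 24 hours, and gene amplicons from the start and end populations were read by 100-nucleotide paired-end sequencing. Darwinian fitness relative to wild type was derived from changes in genotype frequencies. Genotypes required ≥ 100 starting reads, and estimates < 0.5 were set to 0.5.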
In the case of GUUCCGUUGGCGUAAAGGUAACGCGUCUCCCUCCUAAGGAGAAGCCUGCGGGUUCGAGUCCCGUACGGCACG, the yeast fitness is reported as 0.662.
With GUUCCGGUGGCGUAAUGGUAACGCGUCUCCCUCCUAAGGAGAAGACUGCGGGUUUCAGUCCCUUACGGAACG the yeast fitness was 0.602.
For GUUCCGUUGGCGUAAUGGUAACGCGUUUCCCUCCCGAGGAGAAGACUGCGGGUUCGAGUCCCGUACGGAACG, the yeast fitness was 0.566.
With GUUCCGUUGGCGUAAUGGUAGCGCGUCUCCCUCCUAAGGAGAAGACUGCGCGUUCGAGUCCCGUACGGAACG the yeast fitness was 0.647.
Work on GUUCCGUUGGAGUAAUGGUAACGCGUCUCCCUCCUGAGGAGACGACUGCGGGUUCGAGUCCCGUACGGAACG yielded a yeast fitness of 0.58.
In the case of GUUCCGUUGGCGUAAUGGUCACGCGUCGCCCUCCUAAGGAGAAGAAUGCGGGUUCGAGUCCCGUACGGAACG, the yeast fitness is reported as 0.531.
With GUUCCGUUGGUGUAACGGUAACGCGUCUCCCUACUAAGGAGAAGACUGCGGGCUCGAGUCCCGUACGGAACG the yeast fitness was at most 0.5.
Work on GUUCCGUUGGCGUAAUGGUAACGCGUCUUCCUCCUAAGGAGAAGACUCCGGGUUCGAGUCCCGUACGGAACG yielded a yeast fitness of 0.859.
In the case of GUUACGUUGGCGUAAUGGUAACGCGUGUCCCCCCUGAGGAGAAGACUGCGGGUUCGGAUCCUGUACGGAUCG, the yeast fitness is reported as at most 0.5.
In the case of GUUCCGUUGGCGUAAUGGUAACGCGUCUCCCUCCUAAGGAGAAGACGGCGGGUUCGAGUCCCGUAGGGAACG, the yeast fitness is reported as 0.517.
With GUUCCGUUGGCGAAAUGGUAACGCGUCUCCCUCCUAAGGAGAAGACUGCGGGUUCGAGUCACGUACGGAACG the yeast fitness was 0.706.
Work on GUUUCGUUGGCGUAAUGGUCACGCGUCUCCCUCGUGAGGAGAAGACUGCGGGUUCGAGUCCCGUACGGAACG yielded a yeast fitness of 0.606.
GUUCCGUUGGCGUAAUGGUAACGCGUAUACCUCCUAAGGAGAAGACUGCGGGUUCGAGUCCCGUACGGAACG showed a yeast fitness of 0.589.
GUACCGUUAGCGUGAUGGUAACGCGUCUCCCUCCUAAGGAGAAGACUGUGGGUUCGAGUCCCGUACGGAACG gave a yeast fitness of at most 0.5.
GUUCCGUUGGCGUAAUGCUAAUGCGUCUACCUCCUAAGGAGGAGACUGCGGGUUCGAGUCCCGUACGGAACG gave a yeast fitness of 0.541.
In the case of GUUCCGUUGGCGUAAUGGUAACGCGUCUCCCUCUUAAGGAGAAGACUGCGGGUUUGAGUCCCGUUCGGAACG, the yeast fitness is reported as 0.607.
With GUUCCGUUGGCGUUAUGGUAACGCGUCUCACCCCUAAGGAGAAGACUGCGGGUUCGAGUCCCGUACGGAACG the yeast fitness was at most 0.5.
With GCUCAGUUGGCGUAAUGGUAACGCGUCUCCCUCCUAAGGAGAAGACUGCGGGUUCGAGUCCCGUUCGGAACG the yeast fitness was 0.668.
In the case of GUUCGGUUGGCGUUAUGGUAACGCAUCUCCCUCCUAAGGAGAAGACUCCGGGUUCGAGUCACGUACGGAACG, the yeast fitness is reported as 0.528.
In the case of GUUCCGUUGGCGUAAUGGUCACGCGUCUCCCUCCUAAGGAGAAGACUGCGGGUUCGAGUCCCGUAUGGAACG, the yeast fitness is reported as 0.931.
GUUCCGUUGGCGUAAUGGUAACGCGUCUCACUCCUACGGAGAUGACUGCGGGUUCGAGUCCCGUACGGAACG gave a yeast fitness of 0.608.
In the case of GUUCCGUAGGCGUAAUGGUAACGUGUCUCCCUCCUAAGGAGAAGACUGCGGGUUCGAGUCCCGUACGGAACG, the yeast fitness is reported as 0.834.
GUUCCGUUGGCGUAAUGGUAACGCGACUCCCUCCUAAGGAGAACACUGCGGGUUCGAGUCCCGUACUGAACG gave a yeast fitness of 0.593.
In the case of GUUCGGUUGGCGUCAAGGUAACGCGUCUCUCUCCUAACGACAAGACUGCGGGUUCGAGUCCCGUAUGGAACG, the yeast fitness is reported as at most 0.5.
Variant GUUCCGUUGGCGUAAUGGUAACGCGUCUCUAUCCUAAGGAAAAGACUGCGGGUUCGAGUCCCGUACGGAACG has a yeast fitness of at most 0.5.
For GUUCCGUUGGCGUAAUGGUAACGCGUUUCCCUCCUUACGAGACGACUGCGGGUUCGAGUCCCAUACGGAACG, the yeast fitness was at most 0.5.
GUACAGUUGGCGUAAUGGUAACGCGUCUCCCUGUUAAGGAGAAGACUGCGGGUUCGAGUCCCGUACGGAACG showed a yeast fitness of 0.634.
Variant GAUCCGUUGGUGUAAUGGGAACGCGUCUCCCUCCUAAGGAGAAGACUGCGGGUUCGAGUCCCGUACGGAACG has a yeast fitness of 0.647.
Work on GUUCCGUUGGCGUAAUGGUAACGCGUCUCACUCCUAAGGAGAAGACUGCGGGUUCGUGUCUCGUACGGGACG yielded a yeast fitness of at most 0.5.
GUUCCGUGGGCGUAAUGGUAACGCGUCUCCCUCCUCAGGAGAAGUCUGUGGGUUCGAGUCCCGUACGGAACG gave a yeast fitness of at most 0.5.
With GUUCUGUUGGCGUAAUGGUAACGCGUCUCCCUCCUAAGGAGAAGACUGCGGGUUCGAGGCGCGUACGGAACG the yeast fitness was 0.606.
For GUUCCGUUGGCGUAAUGGUAACGCAUCUCCUUCCUAAGGAGAAGACUGCGGGUUCGAGUCCCGUACGGACCG, the yeast fitness was 0.731.
GUUCCGUUGGCGUAAUGGUAACGCGUCUGCCUGCUAAGGAGAAGACUGUGGGUUCGAGUCCCGUACGGAACG gave a yeast fitness of 0.536.
GUUCCGUUGGUGUAAUGGUAACCCGUCUCCCUCCUAAGGAGAAGACUGCGGGUUCGAAUCCCGUACGGAACG showed a yeast fitness of 0.669.
Work on GUUCCCUUGGCGUACUGGUACCGCGUCUCCCUCUUAUGGAGAAGACUGCGGGUUAGAGCCAUGUACGGAACG yielded a yeast fitness of 0.537.
GUUCCGUUGGCGUAAUGGUAACUGGUUUCCCUCCUAAGGAGAAGACUGCGGGUUCGAGUCCGGUAGGGAACG showed a yeast fitness of at most 0.5.
Variant GUUCCGUUGGUGUAAUGGUAACGCGUCUCCCUCCUAAGGAGAAGACUGCGGGUUCGAGUCCCGUUCGGAGCG has a yeast fitness of 0.696.
For GUUCCGUUGGCGUAAUGGUAACGCGUCUCGCUCUUAAGGAGAAGACUGGGGGUUCGAGUCCCGUACGGAACG, the yeast fitness was 0.615.
